Test results reported in ChEMBL document CHEMBL3085628, “Identification of CB1/CB2 ligands from Zanthoxylum bungeanum” (J Nat Prod, 2013).
pEC50, pIC50: −log10 of the molar value.

Assays:
Homo sapiens = species on record: Homo sapiens; assay: Selectivity ratio of IC50 for human CB1 receptor to IC50 for human CB2 receptor
Cannabinoid receptor 2 [1] = biological target: T1, Cannabinoid receptor 2 (Homo sapiens, UniProt P34972); assay: Inhibition of human CB2 receptor internalization expressed in CHO cells assessed as inhibition of [3H]-CP55940 uptake preincubated for 1 hr followed by radioligand addition measured after 1 hr by liquid scintillation counting analysis relative to control; type: cell-based; parameters: concentration or dose not given beside the values; details: concentration not given here
How it was run: (§1)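 CHO cells stably expressing human CB1 or CB2 grown 24 h at 2.0 × 10^5 cells/mL in DMEM/F12 with 10% FBS. They were preincubated 1 h with serial dilutions (top 5.0 μM for CB1, 10 μM for CB2; DMSO <0.1% final), then given 1 h 10 nM [3H]-Win 55,212-2 (CB1) or 2 nM [3H]-CP 55,940 (CB2). Cells were washed, NaOH-lysed and scintillation-counted. Uptake normalized to no-compound wells; sigmoid fit; mean ± SE, n = 6.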

Cannabinoid receptor 2 [2] = biological target: T1, Cannabinoid receptor 2; assay: Displacement of [3H]-CP55940 from human CB2 receptor expressed in CHO cells preincubated for 1 hr followed by radioligand addition measured after 1 hr by liquid scintillation counting analysis; type: cell-based; how it was run: as §1
Cannabinoid receptor 1 [3] = biological target: T2, Cannabinoid receptor 1 (Homo sapiens, UniProt P21554); assay: Inhibition of human CB1 receptor internalization expressed in CHO cells assessed as inhibition of [3H]-Win55212-2 uptake preincubated for 1 hr followed by radioligand addition measured after 1 hr by liquid scintillation counting analysis relative to control; type: cell-based; parameters: concentration or dose not given beside the values; details: concentration not given here; how it was run: as §1
Cannabinoid receptor 1 [4] = biological target: T2, Cannabinoid receptor 1; assay: Displacement of [3H]-Win55212-2 from human CB1 receptor expressed in CHO cells preincubated for 1 hr followed by radioligand addition measured after 1 hr by liquid scintillation counting analysis; type: cell-based; how it was run: as §1
Cannabinoid receptor 2 [5] = biological target: T1, Cannabinoid receptor 2; assay: Agonist activity at CB2 receptor (unknown origin) at 10 uM after 90 to 180 mins by beta-arrestin assay relative to control
[6] = biological target: T3, Follicle-stimulating hormone receptor (Homo sapiens) (UniProt P23945); assay: Antagonist activity at FSHR (unknown origin) at 10 uM after 3 to 5 hrs by beta-arrestin assay relative to control
T3 sequence (whole entry): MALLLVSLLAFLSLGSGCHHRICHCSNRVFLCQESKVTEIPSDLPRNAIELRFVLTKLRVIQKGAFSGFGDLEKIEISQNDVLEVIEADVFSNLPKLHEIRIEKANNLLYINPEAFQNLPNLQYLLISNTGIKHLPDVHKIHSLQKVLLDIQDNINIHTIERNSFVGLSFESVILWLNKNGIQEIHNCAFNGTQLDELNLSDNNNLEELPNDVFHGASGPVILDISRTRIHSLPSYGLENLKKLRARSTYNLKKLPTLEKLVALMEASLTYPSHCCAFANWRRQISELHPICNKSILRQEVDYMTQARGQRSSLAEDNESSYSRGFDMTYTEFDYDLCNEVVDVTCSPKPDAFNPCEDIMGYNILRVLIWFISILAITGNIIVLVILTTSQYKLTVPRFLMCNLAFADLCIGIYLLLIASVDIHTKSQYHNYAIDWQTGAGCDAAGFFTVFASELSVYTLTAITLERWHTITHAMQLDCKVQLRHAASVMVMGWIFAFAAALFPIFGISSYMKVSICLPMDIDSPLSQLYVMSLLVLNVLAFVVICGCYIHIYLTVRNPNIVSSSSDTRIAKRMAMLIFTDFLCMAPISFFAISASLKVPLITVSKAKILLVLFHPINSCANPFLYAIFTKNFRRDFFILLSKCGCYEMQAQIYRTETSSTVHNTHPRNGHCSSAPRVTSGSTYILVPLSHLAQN

Cannabinoid receptor 1 [7] = biological target: T2, Cannabinoid receptor 1; assay: Antagonist activity at CB1 receptor (unknown origin) at 10 uM after 3 to 5 hrs by beta-arrestin assay relative to control
[8] = biological target: T4, Prolactin-releasing peptide receptor (Homo sapiens) (UniProt P49683); assay: Antagonist activity at PRLHR (unknown origin) at 10 uM after 3 to 5 hrs by beta-arrestin assay relative to control
T4 sequence (whole entry): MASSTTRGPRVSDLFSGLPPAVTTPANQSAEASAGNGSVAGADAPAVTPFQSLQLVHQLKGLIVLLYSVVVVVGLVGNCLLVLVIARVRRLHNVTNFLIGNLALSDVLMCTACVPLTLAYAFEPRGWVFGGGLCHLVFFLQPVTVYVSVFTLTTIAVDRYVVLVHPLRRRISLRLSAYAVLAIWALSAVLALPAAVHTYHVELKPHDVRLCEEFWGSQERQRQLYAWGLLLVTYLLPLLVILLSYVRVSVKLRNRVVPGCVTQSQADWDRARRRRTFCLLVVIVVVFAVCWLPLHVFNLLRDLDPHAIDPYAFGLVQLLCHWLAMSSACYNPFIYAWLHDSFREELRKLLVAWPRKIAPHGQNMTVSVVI

Cannabinoid receptor 2 [9] = biological target: T1, Cannabinoid receptor 2; assay: Antagonist activity at CB2 receptor (unknown origin) at 10 uM after 3 to 5 hrs by beta-arrestin assay relative to control
[10] = biological target: Prostaglandin E2 receptor EP2 subtype (Homo sapiens) (UniProt P43116); assay: Agonist activity at PTGER2 (unknown origin) at 10 uM after 90 to 180 mins by beta-arrestin assay relative to control
[11] = biological target: T5, Relaxin-3 receptor 1 (Homo sapiens) (UniProt Q9NSD7); assay: Agonist activity at RXFP3 (unknown origin) at 10 uM after 90 to 180 mins by beta-arrestin assay relative to control
T5 sequence (whole entry): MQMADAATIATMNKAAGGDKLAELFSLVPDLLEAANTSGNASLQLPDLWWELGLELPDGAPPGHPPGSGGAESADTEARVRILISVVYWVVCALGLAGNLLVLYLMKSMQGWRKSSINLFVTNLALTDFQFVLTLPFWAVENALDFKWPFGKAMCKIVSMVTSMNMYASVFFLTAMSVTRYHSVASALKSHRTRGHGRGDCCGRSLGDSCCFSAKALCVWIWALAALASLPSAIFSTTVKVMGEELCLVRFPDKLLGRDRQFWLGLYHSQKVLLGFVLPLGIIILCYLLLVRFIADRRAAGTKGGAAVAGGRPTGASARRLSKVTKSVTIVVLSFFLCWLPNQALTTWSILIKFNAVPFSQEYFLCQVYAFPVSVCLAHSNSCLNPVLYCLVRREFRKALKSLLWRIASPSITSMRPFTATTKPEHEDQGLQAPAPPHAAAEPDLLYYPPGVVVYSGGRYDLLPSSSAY

[12] = biological target: Histamine H4 receptor (Homo sapiens) (UniProt Q9H3N8); assay: Agonist activity at HRH4 (unknown origin) at 10 uM after 90 to 180 mins by beta-arrestin assay relative to control
[13] = biological target: T6, G-protein coupled receptor 151 (Homo sapiens) (UniProt Q8TDV0); assay: Agonist activity at GPR151 (unknown origin) expressed in CHO-K1 cells at 10 uM after 90 to 180 mins by beta-arrestin assay relative to control; type: cell-based
T6 sequence (whole entry): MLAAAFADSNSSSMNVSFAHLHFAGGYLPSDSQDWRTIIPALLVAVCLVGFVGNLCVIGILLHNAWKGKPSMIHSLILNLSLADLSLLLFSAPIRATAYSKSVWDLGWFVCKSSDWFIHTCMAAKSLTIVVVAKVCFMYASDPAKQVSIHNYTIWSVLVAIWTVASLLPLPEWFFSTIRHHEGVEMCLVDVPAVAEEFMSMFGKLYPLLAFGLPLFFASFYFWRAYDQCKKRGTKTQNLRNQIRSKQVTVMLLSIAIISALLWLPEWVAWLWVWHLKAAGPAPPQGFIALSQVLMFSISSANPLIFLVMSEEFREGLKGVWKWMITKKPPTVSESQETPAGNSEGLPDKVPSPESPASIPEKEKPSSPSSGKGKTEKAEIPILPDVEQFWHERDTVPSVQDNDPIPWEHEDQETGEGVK

[14] = biological target: T7, Probable G-protein coupled receptor 132 (Homo sapiens) (UniProt Q9UNW8); assay: Agonist activity at GPR132 (unknown origin) expressed in CHO-K1 cells at 10 uM after 90 to 180 mins by beta-arrestin assay relative to control; type: cell-based
T7 sequence (whole entry): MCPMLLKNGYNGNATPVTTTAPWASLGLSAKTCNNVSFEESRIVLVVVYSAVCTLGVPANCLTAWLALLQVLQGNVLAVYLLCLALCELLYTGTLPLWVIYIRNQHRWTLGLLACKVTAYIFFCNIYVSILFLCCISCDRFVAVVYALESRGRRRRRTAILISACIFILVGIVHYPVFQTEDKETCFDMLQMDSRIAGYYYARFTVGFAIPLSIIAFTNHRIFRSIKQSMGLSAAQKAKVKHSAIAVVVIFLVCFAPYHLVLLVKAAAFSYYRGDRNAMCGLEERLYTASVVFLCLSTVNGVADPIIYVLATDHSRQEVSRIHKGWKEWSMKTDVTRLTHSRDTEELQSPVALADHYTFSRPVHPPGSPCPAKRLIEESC

[15] = biological target: G-protein coupled receptor 55 (Homo sapiens) (UniProt Q9Y2T6); assay: Agonist activity at GPR55 (unknown origin) expressed in CHO-K1 cells at 10 uM after 90 to 180 mins by beta-arrestin assay relative to control; type: cell-based
[16] = biological target: T3, Follicle-stimulating hormone receptor (Homo sapiens); assay: Agonist activity at FSHR (unknown origin) at 10 uM after 90 to 180 mins by beta-arrestin assay relative to control
[17] = biological target: T4, Prolactin-releasing peptide receptor (Homo sapiens); assay: Agonist activity at PRLHR (unknown origin) at 10 uM after 90 to 180 mins by beta-arrestin assay relative to control
Cannabinoid receptor 1 [18] = biological target: T2, Cannabinoid receptor 1; assay: Agonist activity at CB1 receptor (unknown origin) at 10 uM after 90 to 180 mins by beta-arrestin assay relative to control
Cannabinoid receptor 2 [19] = biological target: T1, Cannabinoid receptor 2; assay: Agonist activity at CB2 receptor (unknown origin) after 90 to 180 mins by beta-arrestin assay

T2 sequence (P21554 whole entry): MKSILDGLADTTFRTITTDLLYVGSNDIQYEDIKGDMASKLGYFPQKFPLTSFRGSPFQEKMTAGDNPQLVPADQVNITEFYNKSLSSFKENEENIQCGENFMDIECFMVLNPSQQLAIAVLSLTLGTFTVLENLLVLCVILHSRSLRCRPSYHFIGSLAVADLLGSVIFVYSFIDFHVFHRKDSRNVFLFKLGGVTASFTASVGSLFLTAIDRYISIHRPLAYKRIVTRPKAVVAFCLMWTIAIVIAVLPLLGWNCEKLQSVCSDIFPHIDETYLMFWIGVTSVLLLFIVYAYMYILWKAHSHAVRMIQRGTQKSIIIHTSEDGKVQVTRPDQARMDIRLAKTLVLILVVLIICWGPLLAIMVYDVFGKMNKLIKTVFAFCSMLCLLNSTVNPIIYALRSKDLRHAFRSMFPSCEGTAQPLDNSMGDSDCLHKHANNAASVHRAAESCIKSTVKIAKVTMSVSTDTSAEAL
T1 sequence (P34972 whole entry): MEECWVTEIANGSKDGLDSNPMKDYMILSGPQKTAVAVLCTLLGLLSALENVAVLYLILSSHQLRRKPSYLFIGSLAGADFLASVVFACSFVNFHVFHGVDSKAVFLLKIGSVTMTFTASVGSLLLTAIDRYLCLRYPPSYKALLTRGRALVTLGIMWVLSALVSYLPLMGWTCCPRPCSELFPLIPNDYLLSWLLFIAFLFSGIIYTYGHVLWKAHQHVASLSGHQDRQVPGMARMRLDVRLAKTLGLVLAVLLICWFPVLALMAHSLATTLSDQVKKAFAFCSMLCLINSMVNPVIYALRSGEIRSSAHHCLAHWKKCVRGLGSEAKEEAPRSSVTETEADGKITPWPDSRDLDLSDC
Sequence of G-protein coupled receptor 55 (Homo sapiens) (Q9Y2T6 whole entry): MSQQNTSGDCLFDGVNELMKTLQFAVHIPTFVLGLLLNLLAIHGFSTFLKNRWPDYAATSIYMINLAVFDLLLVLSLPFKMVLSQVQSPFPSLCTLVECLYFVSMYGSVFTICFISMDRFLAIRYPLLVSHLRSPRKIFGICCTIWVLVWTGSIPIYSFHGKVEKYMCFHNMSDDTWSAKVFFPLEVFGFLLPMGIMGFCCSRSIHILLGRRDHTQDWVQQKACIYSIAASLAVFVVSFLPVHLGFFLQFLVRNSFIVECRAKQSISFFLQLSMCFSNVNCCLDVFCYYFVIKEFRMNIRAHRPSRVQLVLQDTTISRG
Sequence of Prostaglandin E2 receptor EP2 subtype (Homo sapiens) (P43116 whole entry): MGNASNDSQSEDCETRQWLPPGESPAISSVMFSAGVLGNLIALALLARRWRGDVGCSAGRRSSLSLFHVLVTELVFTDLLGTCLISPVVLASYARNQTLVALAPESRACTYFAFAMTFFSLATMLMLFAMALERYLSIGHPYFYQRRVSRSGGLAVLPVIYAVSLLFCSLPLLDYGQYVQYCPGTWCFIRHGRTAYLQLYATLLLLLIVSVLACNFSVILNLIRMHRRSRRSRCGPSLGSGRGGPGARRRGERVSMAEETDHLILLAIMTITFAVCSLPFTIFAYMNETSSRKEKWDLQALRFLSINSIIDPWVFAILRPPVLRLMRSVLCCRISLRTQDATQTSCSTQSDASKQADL

Row | Ratio IC50 (Homo sapiens) | inhibition (Cannabinoid receptor 2 [1]) | pIC50 (Cannabinoid receptor 2 [2]) | inhibition (Cannabinoid receptor 1 [3]) | pIC50 (Cannabinoid receptor 1 [4]) | Compound | further results
1 | 2560 | 73% | 8.70 | 30% | 5.34 | CCCCCCCCC/C=C/C=C/C(=O)NCC(C)(C)O [TETRAHYDROBUNGEANOOL] | 
2 | 6.2 | 34% | 6.65 | 39% | 5.86 | C/C=C/C=C/C=C/CC/C=C/C=C/C(=O)NCC(C)(C)O | 
3 |  |  | 7.23 |  | 5.13 | C/C=C/C=C/C=C\CC/C=C/C(=O)NCC(C)(C)O | 
4 | 0.9 | 65% | 6.71 | 31% | 6.74 | C/C=C/C=C/C=C\CC/C=C/C=C/C(=O)NCC(C)(C)O | 
5 |  |  | 6.88 |  | 8.05 | C/C=C/C=C/C=C/CC/C=C/C(=O)NCC(C)(C)O | 
6 | 0.24 | 65% | 6.77 | 76% | 7.39 | C/C=C/C=C/C=C\CC/C=C/C(=O)NCC(C)(O)CO (centres undefined) | 

Row | Compound | Ratio IC50 (Homo sapiens) | inhibition (Cannabinoid receptor 2 [1]) | pIC50 (Cannabinoid receptor 2 [2]) | inhibition (Cannabinoid receptor 1 [3]) | pIC50 (Cannabinoid receptor 1 [4]) | further results
7 | C/C=C/C=C/C=C/CC/C=C/C=C/C(=O)NCC(C)C | 0.15 | 57% | 6.18 | 37% | 7.00 | % activity (Cannabinoid receptor 2 [5]): 64%; inhibition [6]: 68%; inhibition (Cannabinoid receptor 1 [7]): 72%; inhibition [8]: 52%; inhibition (Cannabinoid receptor 2 [9]): 15%; Activity [10]: 7%; Activity [11]: 18%; Activity [12]: 18%; Activity [13]: 76%; Activity [14]: 61%; Activity [15]: 67%; Activity [16]: 5%; Activity [17]: 5%; Activity (Cannabinoid receptor 1 [18]): 5%; pEC50 (Cannabinoid receptor 2 [19]): 7.38
8 | CC/C=C/C/C=C\CC/C=C/C=C/C(=O)NCC(C)(C)O | 0.26 | 62% | 5.04 | 45% | 5.62 | 
